Measurements as given in ChEMBL document CHEMBL5329156, “Discovery and development of novel substituted monohydrazides as potent antifungal agents” (RSC Med Chem, 2023).
Converted amounts (≈) assume the structure as drawn.

How the values were obtained:
Clavispora lusitaniae = test: Antifungal activity against Clavispora lusitaniae AR Bank # 398 assessed as fungal growth inhibition by double dilution method; format: functional
Procedure, shortened: (§1)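 Broth microdilution after CLSI M27-A3/M38-A2 with minor changes. Single colony grown overnight in YPD at 35 °C, 200 rpm. Compound final range 0.06-31.3 µg/mL; incubated 48 h at 35 °C.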

Aspergillus fumigatus [1] = test: Antifungal activity against Aspergillus fumigatus NRRL 6113 assessed as fungal growth inhibition by double dilution method; format: functional
Candida albicans [2] = test: Antifungal activity against itraconazole/fluconazole resistant Candida albicans ATCC 90819 assessed as fungal growth inhibition by double dilution method; format: functional
Procedure, shortened: (§2)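 Broth microdilution after CLSI M27-A3/M38-A2 with minor modifications. A single colony was grown overnight in YPD at 35 °C with shaking at 200 rpm. Cells were mixed 1:1 with compound (final 0.06-31.3 µg/mL, from DMSO stocks) and incubated 48 h at 35 °C.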

[Candida] auris [3] = Antifungal activity against Candida auris AR Bank # 382 assessed as fungal growth inhibition by double dilution method; format: functional; settings: Candidozyma auris; procedure, shortened: as §1
Candida duobushaemulonii [4] = test: Antifungal activity against Candida duobushaemulonii AR Bank # 394 assessed as fungal growth inhibition by double dilution method; format: functional; settings: Candidozyma duobushaemuli; procedure, shortened: as §1
Saccharomyces cerevisiae [5] = test: Antifungal activity against Saccharomyces cerevisiae AR Bank # 400 assessed as fungal growth inhibition by double dilution method; format: functional; procedure, shortened: as §1
[Candida] auris [6] = Antifungal activity against Candida auris AR Bank # 390 assessed as fungal growth inhibition by double dilution method; format: functional; settings: Candidozyma auris; procedure, shortened: as §1
Pichia kudriavzevii [7] = test: Antifungal activity against Pichia kudriavzevii AR Bank # 397 assessed as fungal growth inhibition by double dilution method; format: functional; procedure, shortened: as §1
[Candida] auris [8] = Antifungal activity against Candida auris AR Bank # 386 assessed as fungal growth inhibition by double dilution method; format: functional; settings: Candidozyma auris; procedure, shortened: as §1
HepG2 = test: Cytotoxicity against human HepG2 cells assessed as reduction in cell viability upto 31.3 microg/ml; format: toxicity, cell-based; settings: dose < 31.3 µg/ml
Procedure, shortened: (§3)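 Cells in DMEM with 10% FBS and 1% Pen/Strep, seeded at 10,000 cells/well and held overnight at 37 °C, 5% CO2. Compounds added at final 31.3-0.12 µg/mL (0.05% DMSO vehicle) for 24 h. Resazurin then added for 6 h; fluorescence read at ex 560/em 590. Triton X-100 1% as positive control; values normalized to vehicle. Run in quadruplicate.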

Candida duobushaemulonii [9] = test: Antifungal activity against Candida duobushaemulonii AR Bank # 392 assessed as fungal growth inhibition by double dilution method; format: functional; settings: Candidozyma duobushaemuli; procedure, shortened: as §1
Aspergillus nidulans = test: Antifungal activity against Aspergillus nidulans ATCC 38163 assessed as fungal growth inhibition by double dilution method; format: functional
[Candida] auris [10] = Antifungal activity against Candida auris AR Bank # 384 assessed as fungal growth inhibition by double dilution method; format: functional; settings: Candidozyma auris; procedure, shortened: as §1
[Candida] auris [11] = Antifungal activity against Candida auris AR Bank # 388 assessed as fungal growth inhibition by double dilution method; format: functional; settings: Candidozyma auris; procedure, shortened: as §1
HEK293 = test: Cytotoxicity against human HEK-293 cells assessed as reduction in cell viability at 31.3 microg/ml; format: toxicity, cell-based; settings: dose 31.3 µg/ml; procedure, shortened: as §3
Candida albicans [12] = test: Antifungal activity against Candida albicans ATCC 10231 assessed as fungal growth inhibition by double dilution method; format: functional; procedure, shortened: as §1
[Candida] auris [13] = Antifungal activity against Candida auris AR Bank # 383 assessed as fungal growth inhibition by double dilution method; format: functional; settings: Candidozyma auris; procedure, shortened: as §1
Aspergillus fumigatus [14] = test: Antifungal activity against Aspergillus fumigatus NRRL 163 assessed as fungal growth inhibition by double dilution method; format: functional
Aspergillus flavus = test: Antifungal activity against Aspergillus flavus ATCC MYA-3631 assessed as fungal growth inhibition by double dilution method; format: functional
Candida albicans [15] = test: Antifungal activity against itraconazole/fluconazole resistant Candida albicans ATCC MYA-1237 assessed as fungal growth inhibition by double dilution method; format: functional; procedure, shortened: as §2
[Candida] auris [16] = Antifungal activity against Candida auris AR Bank # 381 assessed as fungal growth inhibition by double dilution method; format: functional; settings: Candidozyma auris; procedure, shortened: as §1
Candida albicans [17] = test: Antifungal activity against Candida albicans ATCC 64124 assessed as fungal growth inhibition by double dilution method; format: functional; procedure, shortened: as §2
Candida albicans [18] = test: Antifungal activity against itraconazole/fluconazole susceptible Candida albicans ATCC MYA-2310 assessed as fungal growth inhibition by double dilution method; format: functional; procedure, shortened: as §2
Aspergillus fumigatus [19] = test: Antifungal activity against Aspergillus fumigatus NRRL 5109 assessed as fungal growth inhibition by double dilution method; format: functional
Aspergillus terreus = test: Antifungal activity against Aspergillus terreus ATCC MYA-3633 assessed as fungal growth inhibition by double dilution method; format: functional
Saccharomyces cerevisiae [20] = test: Antifungal activity against Saccharomyces cerevisiae AR Bank # 399 assessed as fungal growth inhibition by double dilution method; format: functional; procedure, shortened: as §1
Candida albicans [21] = test: Antifungal activity against itraconazole/fluconazole resistant Candida albicans ATCC MYA-1003 assessed as fungal growth inhibition by double dilution method; format: functional; procedure, shortened: as §2
J774.A1 = test: Cytotoxicity against J774A.1 cells assessed as reduction in cell viability at 31.3 microg/ml; format: toxicity, cell-based; settings: mouse, dose 31.3 µg/ml; procedure, shortened: as §3
Nakaseomyces glabratus [22] = test: Antifungal activity against Candida glabrata ATCC 2001 assessed as fungal growth inhibition by double dilution method; format: functional; procedure, shortened: as §1
Pichia kudriavzevii [23] = test: Antifungal activity against Pichia kudriavzevii ATCC 6258 assessed as fungal growth inhibition by double dilution method; format: functional; procedure, shortened: as §1
[Candida] auris [24] = Antifungal activity against Candida auris AR Bank # 389 assessed as fungal growth inhibition by double dilution method; format: functional; settings: Candidozyma auris; procedure, shortened: as §1
Nakaseomyces glabratus [25] = test: Antifungal activity against Candida glabrata ATCC 22019 assessed as fungal growth inhibition by double dilution method; format: functional; procedure, shortened: as §1
[Candida] auris [26] = Antifungal activity against Candida auris AR Bank # 0390 assessed as fungal growth inhibition by double dilution method; format: functional; settings: Candidozyma auris; procedure, shortened: as §1
Candida duobushaemulonii [27] = test: Antifungal activity against Candida duobushaemulonii AR Bank # 391 assessed as fungal growth inhibition by double dilution method; format: functional; settings: Candidozyma duobushaemuli; procedure, shortened: as §1
[Candida] auris [28] = Antifungal activity against Candida auris AR Bank # 0384 assessed as fungal growth inhibition by double dilution method; format: functional; settings: Candidozyma auris; procedure, shortened: as §1
[Candida] haemuloni [29] = Antifungal activity against Candida haemulonii AR Bank # 393 assessed as fungal growth inhibition by double dilution method; format: functional; settings: Candidozyma haemuli; procedure, shortened: as §1
Candida albicans [30] = test: Antifungal activity against itraconazole/fluconazole susceptible Candida albicans ATCC MYA-2876 assessed as fungal growth inhibition by double dilution method; format: functional; procedure, shortened: as §2
[Candida] auris [31] = Antifungal activity against Candida auris AR Bank # 387 assessed as fungal growth inhibition by double dilution method; format: functional; settings: Candidozyma auris; procedure, shortened: as §1
Cryptococcus neoformans = test: Antifungal activity against Cryptococcus neoformans ATCC MYA-895 assessed as fungal growth inhibition by double dilution method; format: functional; procedure, shortened: as §1
Kodamaea ohmeri = test: Antifungal activity against Kodamaea ohmeri AR Bank # 396 assessed as fungal growth inhibition by double dilution method; format: functional; procedure, shortened: as §1
[Candida] haemuloni [32] = Antifungal activity against Candida haemulonii AR Bank # 395 assessed as fungal growth inhibition by double dilution method; format: functional; settings: Candidozyma haemuli; procedure, shortened: as §1
[Candida] auris [33] = Antifungal activity against Candida auris AR Bank # 385 assessed as fungal growth inhibition by double dilution method; format: functional; settings: Candidozyma auris; procedure, shortened: as §1

O=C(NNc1cccc(Cl)c1)c1cnccn1
MIC (Clavispora lusitaniae): 0.49 µg/mL (≈ 1.97 µM)
MIC (Aspergillus fumigatus [1]): > 31.3 µg/mL
MIC (Candida albicans [2]): 3.9 µg/mL (≈ 15.7 µM)
MIC ([Candida] auris [3]): 0.12 µg/mL (≈ 0.483 µM)
MIC (Candida duobushaemulonii [4]): 0.12 µg/mL (≈ 0.483 µM)
MIC (Saccharomyces cerevisiae [5]): 0.98 µg/mL (≈ 3.94 µM)
MIC ([Candida] auris [6]): 0.49 µg/mL (≈ 1.97 µM)
MIC (Pichia kudriavzevii [7]): 0.12 µg/mL (≈ 0.483 µM)
MIC ([Candida] auris [8]): ≤ 0.06 µg/mL
Activity (HepG2): Non-Toxic
MIC (Candida duobushaemulonii [9]): 0.12 µg/mL (≈ 0.483 µM)
MIC (Aspergillus nidulans): 0.98 µg/mL (≈ 3.94 µM)
MIC ([Candida] auris [10]): 0.98 µg/mL (≈ 3.94 µM)
MIC ([Candida] auris [11]): 0.24 µg/mL (≈ 0.965 µM)
Activity (HEK293): Non-Toxic
MIC (Candida albicans [12]): 0.24 µg/mL (≈ 0.965 µM)
MIC ([Candida] auris [13]): 0.24 µg/mL (≈ 0.965 µM)
MIC (Aspergillus fumigatus [14]): > 31.3 µg/mL
MIC (Aspergillus flavus): > 31.3 µg/mL
MIC (Candida albicans [15]): 0.98 µg/mL (≈ 3.94 µM)
MIC ([Candida] auris [16]): 0.49 µg/mL (≈ 1.97 µM)
MIC (Candida albicans [17]): 1.95 µg/mL (≈ 7.84 µM)
MIC (Candida albicans [18]): 7.8 µg/mL (≈ 31.4 µM)
MIC (Aspergillus fumigatus [19]): > 31.3 µg/mL
MIC (Aspergillus terreus): 0.98 µg/mL (≈ 3.94 µM)
MIC (Saccharomyces cerevisiae [20]): 0.98 µg/mL (≈ 3.94 µM)
MIC (Candida albicans [21]): 0.98 µg/mL (≈ 3.94 µM)
Activity (J774.A1): Non-Toxic
MIC (Nakaseomyces glabratus [22]): 3.9 µg/mL (≈ 15.7 µM)
MIC (Pichia kudriavzevii [23]): 0.24 µg/mL (≈ 0.965 µM)
MIC ([Candida] auris [24]): 0.24 µg/mL (≈ 0.965 µM)
MIC (Nakaseomyces glabratus [25]): 1.95 µg/mL (≈ 7.84 µM)
MIC ([Candida] auris [26]): 0.98 µg/mL (≈ 3.94 µM)
MIC (Candida duobushaemulonii [27]): 0.24 µg/mL (≈ 0.965 µM)
MIC ([Candida] auris [28]): 1.95 µg/mL (≈ 7.84 µM)
MIC ([Candida] haemuloni [29]): 0.24 µg/mL (≈ 0.965 µM)
MIC (Candida albicans [30]): 1.95 µg/mL (≈ 7.84 µM)
MIC ([Candida] auris [31]): 0.24 µg/mL (≈ 0.965 µM)
MIC (Cryptococcus neoformans): 0.24 µg/mL (≈ 0.965 µM)
MIC (Kodamaea ohmeri): 0.12 µg/mL (≈ 0.483 µM)
MIC ([Candida] haemuloni [32]): 0.24 µg/mL (≈ 0.965 µM)
MIC ([Candida] auris [33]): 0.24 µg/mL (≈ 0.965 µM)
